KCC2 mod = KCC2 (human) Cl- transport modulation; B-score of Tl+ flux slope (higher = more flux/activation; lower = inhibition) at 10 µM; actives 2.2% (n = 190,000); Q9H2X9; AID 1456; KCC2 cells, thallium flux FluoZin-2 fluorescence;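 active = thallium flux slope and its plate-corrected score both differing from the plate sample mean at a set confidence after two filtering rounds, in either direction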;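 also: slope of fluorescence scaled to starting intensity during 10 to 20 s after thallium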
ROMK mod = human ROMK K+ channel modulation, primary screen | B-score at 10 µM | actives 2% (n = 130,000) | P48048 | Tet-inducible ROMK, thallium flux fluorescence; actives lie on both sides;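 active = signal ratio slope over the read window, or its plate-corrected B-score, at least 3 SD from the plate mean, either direction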;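 also: B-score of the F/F0 ratio slope over 7 to 12 s after thallium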
WT yeast gro inh = growth inhibition of WT yeast, mitochondrial fusion screen. mitochondrial fusion phenotypic screen, WT strain. inhibition, % at 10 µM. actives 2.1% (n = 190,000); in the data active = inhibition above about 58%; tested in S. cerevisiae
Diaphorase inh = diaphorase inhibition or chemical oxidation counter-screen | diaphorase resazurin-to-resorufin fluorescence, NADH, 16 min; bacterial (C. kluyveri) enzyme, not human | inhibition, % at 20 µM | actives 0.69% (n = 190,000) | AID 1217;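 active = primary screen inhibition at 20 µM above a set limit, cut at about 50% in these data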;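 also: plate controls were DMSO with full reaction for no effect and wells lacking NADH for full effect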
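System: Bacterial diaphorase enzyme (C. kluyveri) | Incubation: 16-min room-temperature incubation before reading | Benchmarks: No-NADH positive control and DMSO neutral control | Measured by: Resorufin fluorescence 544/590 nm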
Diaph act CS = counter-screen for diaphorase-based assays: diaphorase activators and chemical reducers. Diaphorase/resazurin coupled assay, resorufin fluorescence, 16 min; active compounds read high; 1 = vehicle wells, 0 = NADH-free wells. activation factor at 20 µM. actives 0.005% (n = 190,000);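 active = diaphorase activity raised at least twofold by the compound at 20 µM; inactive = activation factor below 2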
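Assay system: Purified diaphorase enzyme from Clostridium kluyveri | Amount: Enzyme 0.07 U/mL final | Dosing: Compound 20 µM once, DMSO 1% | Timing: 16 min reaction at room temperature | Detection: Fluorescence, excitation 544 nm and emission 590 nm | Evaluation: Higher resorufin formation from activation or reduction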
L major viab = Leishmania major promastigote growth inhibition; Leishmania major promastigotes, resazurin fluorescence viability; inhibition, % at 10 µM; actives 9% (n = 200,000); AID 1063; in the data active = inhibition above about 50%;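 also: promastigotes grown with compound for 44 hours at 28 °C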
An asterisk follows results filed as active; i = inactive; / = not tested or not shown. Hits are enriched below; roughly 12% of the tested compounds scored in any of these assays.

SMILES	KCC2 mod	ROMK mod	WT yeast gro inh	Diaphorase inh	Diaph act CS	L major viab
COc1cc(/C=N/NC(=O)c2cccnc2)ccc1OS(=O)(=O)c1cc(C)ccc1C	-1.82	-2.39	10.4	20.3	0.8	97.0*
CC(C)Cn1c(N)c(C(=O)COC(=O)c2cc(-c3ccccc3)nc3ccccc23)c(=O)n(C)c1=O	0.814	0.426	13.7	14.5	0.9	99.5*
Cc1ccc(NC(=O)C(C)NC(=O)OCc2ccccc2)cc1C (centres undefined)	0.204	/	/	/	/	/
CCc1ccc(NC(=S)/N=C(\N)Nc2nc(C)c3cc(CC)ccc3n2)cc1	0.289	-0.0808	42.6	5.3	0.9	21.9
Cc1occc1-c1nnc(SCC(=O)Nc2ccccc2)n1C	0.283	0.591	-10.4	77.9*	0.2	-1.0
O=c1c2c(nc3c(-c4cccc(Br)c4)c[nH]n13)CCCC2	20.5*	/	7.3	11.1	0.9	99.6*
Cc1ccc(Cn2c(O)c(N=NC(=S)Nc3ccccc3F)c3ccccc32)cc1	i	0.0664	5.9	3.0	1	96.6*
CNC(CC(=O)c1ccc([N+](=O)[O-])cc1)C(Cl)(Cl)Cl (centres undefined)	0.797	-1.9	71.4	1.1	1	100.2*
CC(=O)NC(=S)Nc1ccc2oc(=O)ccc2c1	-0.134	/	/	/	/	/
CC1CCCC(C)N1C(=O)Cn1cc(/C=C2/C(=O)Nc3ccccc32)c2ccccc21 (centres undefined)	/	-2.23	21.4	27.3	0.7	39.4
Cc1ccc(SC(C)C(=O)Nc2ccc(S(=O)(=O)N3CCOCC3)cc2)cc1 (centres undefined)	0.346	/	1.5	52.7*	0.5	9.6
Cc1ccc(C)c2sc(NC(=O)c3ccc(N4CCCCC4)c([N+](=O)[O-])c3)nc12	0.19	1.2	6.1	7.1	0.9	80.9*
CCOC(=O)N1CCN(C(=O)c2ccc3c(c2)sc2nc(-c4ccc(OC)cc4)cn23)CC1	-0.715	/	-4.7	17.1	0.8	98.3*
O=C(Nc1cccc(C(=O)N2CCN(Cc3ccccc3)CC2)c1)c1ccccc1	-1.94	/	7.2	-6.3	1.1	75.4*
CCN(C(=O)c1ccc2c(Cl)c3c(nc2c1)CCC3)c1ccc(C)c(C)c1	0.252	-0.0229	94.4*	20.7	0.8	19.7
Cc1ccc(NC(=O)/C=C/c2ccc([N+](=O)[O-])s2)cc1	0.000222	/	-7.2	2.6	1	97.0*
CCOC(=O)N/N=C\c1ccc([N+](=O)[O-])s1	1.26	0.147	-9.4	4.4	1	39.3
Cc1cccc(N2C(=O)C3CCC(c4ccccc4)CC3C2=O)c1 (centres undefined)	-0.681	0.641	11.5	-0.7	1	-8.7
CC(C)(C)CC(=O)Nc1cc(S(=O)(=O)N2CCCCCC2)ccc1Cl	-0.508	-1.61	15.0	12.3	0.9	5.0
Cc1ccc(NC(=O)CCSCCC(=O)Nc2ccc(C)c(C)c2)cc1C	-0.433	/	3.2	16.1	0.8	-3.2
O=C1CC(N2CCN(C(c3ccccc3)c3ccccc3)CC2)C(=O)N1Cc1ccc(N2CCCC2=O)cc1 (centres undefined)	-0.471	/	8.9	24.7	0.8	97.9*
C=CCc1c(C)nc(SC)nc1Nc1ccc(C(C)=O)cc1	-1.33	-0.163	-1.1	-3.3	1	70.7*
COc1ccc(Nc2nc(NCC3CCCO3)nc(N)c2[N+](=O)[O-])cc1 (centres undefined)	0.733	/	/	/	/	/
COc1ccc(CNc2ccc(S(N)(=O)=O)cc2)cc1	0.972	/	-18.7	28.6	0.7	-5.4
O=[N+]([O-])c1c(NCCCO)cc(Sc2ccc(Cl)cc2)c2nonc12	0.00957	-1.19	-4.1	54.1*	0.5	-3.8
SMILES	KCC2 mod	ROMK mod	WT yeast gro inh	Diaphorase inh	Diaph act CS	L major viab
Cc1ccc(CNC(=O)CSc2nc3c(sc4ccccc43)c(=O)n2CCCN2CCCC2)cc1	1.05	-2.25	7.1	15.5	0.8	100.5*
CCn1c(NC(=O)Nc2cccc(C)c2C)cc2sccc21	-1.1	/	16.7	27.8	0.7	-9.3
COCc1ccc(CN2CCCC(CO)(Cc3ccccc3)C2)o1 (centres undefined)	-0.703	-0.216	5.9	-14.9	1.1	-4.4
CC(C)(C)NS(=O)(=O)c1ccc2nc(NC(=O)Cc3cccs3)sc2c1	-0.507	0.269	-11.1	14.7	0.9	95.1*
Cc1occc1-c1nnc(SCC(=O)N2CCOCC2)n1CC(C)C	/	/	-6.8	11.4	0.9	2.2
Cc1ccc(NC(=S)N=Nc2c(O)n(C)c3ccc(S(=O)(=O)N4CCOCC4)cc23)cc1	9.6*	/	49.9	22.4	0.8	33.3
Cc1ccc(C)c(NC(=S)N(C2CCCCC2)C(C)c2cccnc2)c1 (centres undefined)	0.914	/	/	/	/	/
Cc1cc(Br)ccc1OCC(=O)NNC(=O)Cc1ccccc1	-0.0897	-0.197	-4.8	4.5	1	-6.4
COc1ccc(C(=O)NC(=S)NNC(=O)c2ccc(NC(=O)C(C)C)cc2)cc1	0.196	/	-27.6	49.0	0.5	70.7*
Cc1cc(Br)ccc1OCCCCNCCO	0.023	/	6.3	12.3	0.9	85.6*
CCCCn1nc2cc(C(=O)NCC34CC5CC(CC(C5)C3)C4)ccc2c1OC	0.0149	/	10.0	23.3	0.8	58.6*
CC(OC(=O)c1ccc2ccccc2n1)C(=O)Nc1ccc(N2CCOCC2)cc1 (centres undefined)	/	-0.0323	-20.4	8.7	0.9	-3.5
CCCS(=O)(=O)N1CCCC(C(=O)NCC(OC)OC)C1 (centres undefined)	0.723	0.69	-5.0	-8.7	1.1	-2.1
O=C(COC(=O)Cc1ccccc1F)Nc1cccc(F)c1	-0.29	-0.0409	4.4	5.8	0.9	-4.2
CCCOc1ccc(OCCOCCN2CCc3ccccc3C2)cc1	1.12	-0.128	13.1	9.7	0.9	96.9*
CCOC(=O)C1=C(N)N(c2ccccc2Oc2ccccc2)C(=O)C1	-0.465	/	24.1	19.2	0.8	-1.3
CCc1ccc(OCC(=O)NC(C)C)cc1	0.541	0.224	1.5	-9.1	1.1	-3.8
O=C(Nc1ccccc1)c1ccc(S(=O)(=O)N2CCOCC2)cc1	/	0.455	1.6	2.6	1	7.2
CN(C)CCNC(=O)c1ccc(COc2ccc(Cl)cc2Cl)cc1	0.873	/	3.9	-25.0	1.3	99.0*
CCO[C@@H]1OC(C(=O)NCc2ccccc2)=C[C@H](C2CCCCC2)[C@H]1CCCO	-0.323	/	7.1	30.9	0.7	50.7*
CC(C)n1c(SCC(=O)N2c3ccccc3CCc3ccccc32)nc2c1c(=O)n(C)c(=O)n2C	-0.0307	-1.3	/	/	/	5.4
CCOC(=O)c1cc(-c2ccccc2)nc2nc(N3CCCCC3)sc12	-0.681	1.19	3.7	19.1	0.8	72.5*

Source: PubChem BioAssay (several laboratories)
